The target in experiment [1] is T1, D(2) dopamine receptor (Bos taurus, UniProt P20288). Put plainly: Inhibitory constant of compound in absence of Gpp(NH)p calculated for the high affinity components of the [3H]spiroperidol binding to Dopamine receptor D2. Put shortly: (§1)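 Bovine striatal membranes (150-200 µg protein) were incubated with 0.2 nM [3H]spiroperidol and varying N-propylnorapomorphine, with or without 100 µM Gpp(NH)p and 100 nM peptidomimetic, plus 50 nM ketanserin, for 1 h at 22 °C, then GF/B filtered. Nonspecific binding was set with 1.0 µM (+)-butaclamol. A two-site fit gave high/low-affinity fractions; Ki values came via Cheng-Prusoff. Mean ± SEM of 3-4 experiments.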
T1 sequence (P20288 whole entry): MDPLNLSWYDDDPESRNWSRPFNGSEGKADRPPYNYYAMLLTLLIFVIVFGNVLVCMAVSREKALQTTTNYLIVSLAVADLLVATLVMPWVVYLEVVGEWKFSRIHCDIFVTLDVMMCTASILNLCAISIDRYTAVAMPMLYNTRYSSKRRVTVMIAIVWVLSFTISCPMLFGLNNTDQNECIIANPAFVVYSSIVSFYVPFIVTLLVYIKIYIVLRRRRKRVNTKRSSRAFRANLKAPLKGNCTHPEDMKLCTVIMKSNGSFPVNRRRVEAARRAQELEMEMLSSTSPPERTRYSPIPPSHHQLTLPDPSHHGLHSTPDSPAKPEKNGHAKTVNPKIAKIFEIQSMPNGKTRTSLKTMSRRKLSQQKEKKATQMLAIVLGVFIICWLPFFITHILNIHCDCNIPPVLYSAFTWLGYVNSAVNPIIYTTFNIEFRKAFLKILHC

For experiment [2], the target named is T1, D(2) dopamine receptor. Put plainly: Inhibitory constant of compound in presence of Gpp(NH)p calculated for the low affinity components of the [3H]spiroperidol binding to Dopamine receptor D2. The procedure, abridged:
as §1

For experiment [3], the target named is T1, D(2) dopamine receptor. Put plainly: Inhibitory constant of compound in presence of Gpp(NH)p (Pre treated with 1 nM) calculated for the high affinity components of the [3H]spiroperidol binding to Dopamine receptor D2.
Experiment [4] concerns the target T1, D(2) dopamine receptor. Put plainly: Inhibitory constant of compound in presence of Gpp(NH)p calculated for the high affinity components of the [3H]spiroperidol binding to Dopamine receptor D2. Put shortly:
as §1

Experiment [5] addresses T1, D(2) dopamine receptor. The experiment can be described thus: Inhibitory constant of compound in absence of Gpp(NH)p calculated for the low affinity components of the [3H]spiroperidol binding to Dopamine receptor D2. The procedure, abridged: as §1
Experiment [6] has as its target T1, D(2) dopamine receptor. The experiment can be described thus: Inhibitory constant of compound in absence of Gpp(NH)p (Pre treated with 1 nM) calculated for the high affinity components of the [3H]spiroperidol binding to Dopamine receptor D2.
In experiment [7] the target is T1, D(2) dopamine receptor. The experiment can be described thus: Inhibitory constant of compound in presence of Gpp(NH)p (Pre treated with 100 nM) calculated for the low affinity components of the [3H]spiroperidol binding to Dopamine receptor D2. The procedure, abridged:
as §1

In experiment [8] the target is T1, D(2) dopamine receptor. Put plainly: Inhibitory constant of compound in presence of Gpp(NH)p (Pre treated with 100 nM) calculated for the high affinity components of the [3H]spiroperidol binding to Dopamine receptor D2. Put shortly:
as §1

Experiment [9] has as its target T1, D(2) dopamine receptor. The experiment can be described thus: Inhibitory constant of compound in absence of Gpp(NH)p (Pre treated with 100 nM) calculated for the high affinity components of the [3H]spiroperidol binding to Dopamine receptor D2. The procedure, abridged:
as §1

The target in experiment [10] is T1, D(2) dopamine receptor. Put plainly: Inhibitory constant of compound in absence of Gpp(NH)p (Pretreated with 100 nM) calculated for the high affinity components of the [3H]spiroperidol binding to Dopamine receptor D2. Put shortly:
as §1

Experiment [11] addresses T1, D(2) dopamine receptor. Put plainly: Inhibitory constant of compound in absence of Gpp(NH)p (Pre treated with 1 uM) calculated for the high affinity components of the [3H]spiroperidol binding to Dopamine receptor D2.
In experiment [12] the target is T1, D(2) dopamine receptor. Put plainly: Inhibitory constant of compound in presence of Gpp(NH)p (Pre treated with 1 uM) calculated for the high affinity components of the [3H]spiroperidol binding to Dopamine receptor D2.
Experiment [13] deals with T1, D(2) dopamine receptor. Put plainly: Percentage of receptor in the high affinity form for the compound to Dopamine receptor D2 in absence of Gpp(NH)p (pre treated with 1 uM).

Molecules are shown by their SMILES. Where a SMILES comes first, the peptide text is derived from it.

By Ki is commonly meant a measure of affinity in units of concentration, obtained from inhibition or displacement. On to `NC(=O)CN1CCC(N2CC(=O)N3CCC[C@H]3C2=O)C1=O` (stereo partly drawn) [2-[3-((2R,8aS)-1,4-Dioxo-hexahydro-pyrrolo[1,2-a]pyrazin-2-yl)-2-oxo-pyrrolidin-1-yl]-acetamide], for which the Ki in experiment [1] was 80 pM; in [2], 50000 pM; in [3], 50 pM; in experiment [4] it was 190 pM; in experiment [5] it was 69000 pM; in experiment [6] it was 20 pM.
Turning to `NC(=O)[C@H]1CS[C@@H]2CC(N3CC(=O)N4CCC[C@H]4C3=O)C(=O)N12` (stereo partly drawn) [(3S,7aR)-6-((2R,8aS)-1,4-Dioxo-hexahydro-pyrrolo[1,2-a]pyrazin-2-yl)-5-oxo-hexahydro-pyrrolo[2,1-b]thiazole-3-carboxylic acid amide], the Ki is 98 pM in [1]; 106000 pM in experiment [7]; 183000 pM in experiment [2]; 67 pM in experiment [8]; 140 pM in experiment [4]; 171000 pM in experiment [5]. For the same compound, in experiment [9], the Ki is 66 pM.
Turning to `CC(C)C[C@@H](C(=O)NCC(N)=O)N1CC(=O)N2CCC[C@H]2C1=O` [(S)-2-((S)-1,4-Dioxo-hexahydro-pyrrolo[1,2-a]pyrazin-2-yl)-4-methyl-pentanoic acid carbamoylmethyl-amide], the Ki in [1] is 80 pM; in experiment [7], 104000 pM; in experiment [2] it was 172000 pM; in experiment [8], 80 pM; in [4], 120 pM; in experiment [5] it was 120000 pM. The Ki in experiment [10] is 68 pM.
Turning to `CC(C)C[C@H](NC(=O)[C@@H]1CCCN1)C(=O)NCC(N)=O` [L-pro-L-leu-gly-NH2] (H-Pro-Leu-Gly-NH2), the Ki is 90 pM in experiment [1]; 40 pM in experiment [11]; 60000 pM in experiment [2]; 60 pM in experiment [12]; 130 pM in [4]; 73000 pM in experiment [5]. Moreover, in experiment [13], the percent high-affinity form is 61 nM.
